Calb FLC: affects C. albicans growth with fluconazole. C. albicans CaCi-2 (fluconazole-resistant clinical isolate) + fluconazole, Alamar Blue growth, 48 h. growth inhibition, % (no concentration beside the values). 0.57% of 300,000 active;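 active = growth inhibition above about 58% in most replicates, limit read from the data, passing the limit was not always enough; inconclusive = exactly half the replicates above a set limit; inactive = most replicates below a set limit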;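 note: all wells also contain fluconazole at 8 µg/ml as a sub-toxic cotreatment; 0% = median of DMSO wells and 100% = median of geldanamycin control wells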
T cruzi inh: blocks replication of Trypanosoma cruzi; T. cruzi beta-gal in NIH3T3, luminescence, 90 h; inhibition, % (concentration not given with the values); 1.4% of 300,000 active; AID 1885;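 active = mean inhibition across valid replicates above about 55%, limit read from the data; inconclusive = mean below that limit but half or more replicates reach it; inactive = mean below it, under half of replicates reach it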;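 note: signal also drops with host cell toxicity which is not excluded here; 0% = plate median of DMSO wells and 100% = zero luminescence signal; higher percent means less beta-gal luminescence so fewer parasites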
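Material: NIH/3T3 host cells with β-galactosidase reporter T. cruzi; Input: 5,000 host fibroblasts per well; Medium: DMEM, 2% fetal bovine serum; Compound: 50 nL DMSO compound solution per well; Schedule: 3 h host attachment, then at least 90 h co-culture; Detection: luminescent β-galactosidase signal after 60 min lysis.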
Beta cell apopt: blocks beta cell apoptosis; INS-1E cytokine-induced death, ATP luminescence, 48 h; percent of positive-control rescue, neutral wells zero; 0.8% of 300,000 active; protection from apoptosis, % (test concentration not listed);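 active = Every replicate reaches about 75%, or at least half do and their mean reaches it too, limit read from the data; inconclusive = At least half of replicates reach the limit but their mean does not; inactive = Under half of replicates reach the limit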;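 note: 0% = cytokine-treated negative control wells and 100% = positive control rescue; higher means more ATP so stronger rescue from cytokine killing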
SKKanGAS inh: inhibitors of SKKanGAS S. pyogenes growth in kanamycin (SK-promoter or general growth effect) | BacTiter-Glo, 6 h | inhibition, % at 7.5 µM | 1.3% of 300,000 active;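 active = mean replicate score, as percent of positive control median, at least 50; inconclusive = mean below 50 but one replicate at or above 50; inactive = mean and every replicate below 50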;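 note: strain carries kanamycin resistance gene driven by streptokinase promoter and grows in 40 µg/ml kanamycin; loss of luminescence reflects streptokinase promoter inhibition or plain growth inhibition; 0% = median of DMSO wells and 100% = positive control at its reference dose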
Mdm2 MdmX PPI: human Mdm2/MdmX binding inhibition. O15151+Q00987. AID 485346. inhibition, % at 8 µM. SaOS-2 split-luciferase Mdm2/MdmX complementation, luminescence. 3% of 330,000 active;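 active = inhibition of at least 50% at 8 µM in the primary screen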
CSC inhib: blocks cancer stem cells | cancer stem cell-like cells viability, luminescence | inhibition, % at 7.5 µM | 1.1% of 300,000 active | AID 2717; in the data active = inhibition above about 75%; inconclusive = no clear call, values can overlap the other calls; tested in HMLE shEcad cells
Mdm2-MdmX conf: confirmation of human Mdm2/MdmX interaction inhibitors. Mdm2-MdmX binding, luminescent assay. 55% of 10,000 active. shares compounds with Mdm2 MdmX PPI. AID 489028. inhibition, % at 8 µM; in the data active = inhibition above about 40%
Full FLuc ctr: counter-screen for Mdm2/MdmX inhibitors: full-length luciferase; shares compounds with Mdm2 MdmX PPI; SaOS-2 full-length luciferase counterscreen, luminescence; inhibition, % at 8 µM; 77% of 6,200 active;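 active = mean inhibition at 8 µM reaching about 37%, which flags the compound as non-specific, limit read from the data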;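 note: p53-null SaOS-2 cells with luciferase driven by a doxycycline-inducible promoter; compound on cells about two nights before reading with doxycycline added after day one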
Starred values were filed as active, the others as inactive; ? = inconclusive; · = not tested or not shown. The list is not random: actives were taken first. Their share in the collection is about 5.7%.

SMILES | Calb FLC | T cruzi inh | Beta cell apopt | SKKanGAS inh | Mdm2 MdmX PPI | CSC inhib | Mdm2-MdmX conf | Full FLuc ctr
COC(=O)c1c(NC(=O)COC(=O)c2ccc(NC(=O)CC#N)cc2)sc2c1CCCCC2 | -2.6 | -4.8 | 2.0 | 6.8 | 63.7* | 0.4 | 2.4 | ·
COc1ccc(CCNC(=O)CSCC(=O)Nc2cc(S(C)(=O)=O)ccc2Cl)cc1 | · | · | 5.1 | · | 14.2 | 8.0 | · | ·
Cc1cc(C(=O)OCC(=O)Nc2ccc(F)cc2[N+](=O)[O-])c2ccccc2n1 | 15.8 | 3.4 | 2.8 | 1.0 | 52.0* | -13.1 | 50.6* | 100.2*
COc1cccc(CNC(=O)Cn2nc(C)c([N+](=O)[O-])c2C)c1 | -4.1 | -8.9 | 0.1 | -2.8 | -22.1 | -10.5 | · | ·
COCC(=O)Nc1ccccc1-c1ccccc1 | -22.0 | -17.9 | · | -5.9 | -37.8 | · | · | ·
COC(=O)Cn1c(=O)c(C(=O)CCl)c(N)n(Cc2ccccc2)c1=O | 0.8 | ? | -15.2 | -3.0 | 74.6* | 10.6 | 48.5* | 69.6*
COc1ccc(-c2csc(NC(=O)c3ccc(OCC(=O)N4CCOCC4)c(OC)c3)n2)cc1OC | 3.7 | -10.9 | 9.2 | 18.6 | 57.8* | 24.2 | 38.8 | ·
Cc1nnc(N2CCC(C(=O)N3CCCCC3)CC2)c2nn(-c3ccc(Cl)cc3)c(C)c12 | 24.9 | 40.0 | 9.0 | 5.4 | 38.4 | -11.2 | · | ·
Cn1nc(-c2ccc(Cl)cc2)c2cc(C(=O)NCCN3CCOCC3)sc21 | 0.5 | 2.3 | 3.9 | -4.2 | 11.8 | 47.3 | · | ·
COC(=O)c1cc(Br)ccc1NC(=O)CSCc1c(C)noc1C | · | · | -2.0 | · | -7.3 | -10.5 | · | ·
Cn1c(=O)c(/C(N)=N/OC(=O)c2ccccc2)cn(-c2ccccc2)c1=O | 7.3 | 4.4 | 1.4 | -3.1 | 58.1* | -3.7 | 25.3 | ·
Cc1ccc(OCCn2cc(C(=S)N3CCCC3)c3ccccc32)cc1C | 3.7 | 29.6 | 20.3 | 13.0 | 95.7* | -6.9 | 91.5* | 54.4*
COC(=O)C1=C(C)N(Cc2ccccc2)C(=NCc2ccccc2)N[C@H]1c1ccccc1 | · | · | 5.1 | · | 90.5* | 8.2 | 30.9 | ·
CN1CCN(c2cc(N3CCN(C(=O)c4ccco4)CC3)c3c4c(onc24)-c2ccccc2C3=O)CC1 | -7.2 | 31.3 | 6.4 | 7.5 | 100.4* | 13.8 | 74.0* | 24.3
Cc1cc(C(=O)Nc2nc(-c3ccccn3)cs2)ccc1[N+](=O)[O-] | 109.6* | 80.3* | 2.8 | 91.4* | 63.3* | -3.8 | 64.2* | 40.3*
CCSc1nnc(NC(=O)CCNS(=O)(=O)c2ccccc2F)s1 | -7.5 | -6.8 | -1.4 | -6.7 | -23.7 | -4.4 | · | ·
O=C(CCl)N(Cc1cc(=O)[nH]c2ccccc12)c1ccccc1 | 23.0 | 10.1 | -16.6 | 0.1 | 100.3* | 45.0 | 100.2* | 52.8*
CCOC(=O)C1=C(c2ccccc2)N=c2s/c(=C\c3cccc(O)c3)c(=O)n2C1c1cccs1 (stereo not drawn) | 0.1 | 21.6 | 20.3 | 54.0* | 77.7* | 99.1* | 29.2 | ·
CN(CC(=O)Nc1c(Cl)cccc1Cl)C(=O)CCC1CCCC1 | -23.3 | -7.5 | -7.4 | -1.5 | 6.3 | -9.5 | · | ·
CCOC(=O)C1(CCOc2ccccc2)CCN(C(=O)CCSC)CC1 | 1.6 | -6.2 | -2.3 | 0.2 | · | -2.2 | · | ·
CCC(C)Nc1nc(N)c([N+](=O)[O-])c(Nc2cc(OC)ccc2OC)n1 (stereo not drawn) | 7.6 | 27.9 | 0.7 | 68.7* | 68.6* | 63.3 | 19.0 | ·
Cc1cc(OC(C)C)nc(NCc2ccccc2)n1 | 2.8 | -1.9 | 4.0 | 1.5 | 23.5 | 40.9 | · | ·
Oc1ccc(Cl)cc1Cc1cc(Cl)ccc1O | · | -6.7 | 24.3 | 18.6 | 87.2* | 114.4* | 60.1* | 48.4*
CCOc1ccc(-c2cnc3n2CCC3)cc1 | -22.9 | 3.0 | 2.8 | -6.2 | -24.7 | -0.2 | · | ·
CC1CCCN(C(=O)CN2C(=O)NC(C)(c3ccc4ccccc4c3)C2=O)C1 (stereo not drawn) | · | · | 2.3 | · | 23.5 | · | · | ·
CCOCCCNC(=O)CN1CCN(Cc2ccc(Cl)cc2)C1=O | 0.6 | -1.8 | -1.4 | -8.0 | -18.8 | -20.5 | · | ·
Cc1cnc(C(=O)NC(Cc2ccccc2)c2ccccc2)cn1 (stereo not drawn) | 4.5 | -11.3 | 1.5 | -3.0 | 6.1 | 0.9 | · | ·

From PubChem BioAssay
